Positions of bridges follow the written chain, without caps; N, C: chain ends. Residues, ends and D or L forms follow the SMILES beside them.
Assays:
Kallikrein-5 = biological target: T1, Kallikrein-5 (Homo sapiens, UniProt Q9Y337); assay: Inhibition of KLK5 (unknown origin) expressed in Pichia pastoris strain X-33 using Ac-YRSR-pNA as substrate preincubated for 30 mins followed by substrate addition and measured for 7 mins by spectrophotometric method
T1 sequence (Q9Y337 whole entry): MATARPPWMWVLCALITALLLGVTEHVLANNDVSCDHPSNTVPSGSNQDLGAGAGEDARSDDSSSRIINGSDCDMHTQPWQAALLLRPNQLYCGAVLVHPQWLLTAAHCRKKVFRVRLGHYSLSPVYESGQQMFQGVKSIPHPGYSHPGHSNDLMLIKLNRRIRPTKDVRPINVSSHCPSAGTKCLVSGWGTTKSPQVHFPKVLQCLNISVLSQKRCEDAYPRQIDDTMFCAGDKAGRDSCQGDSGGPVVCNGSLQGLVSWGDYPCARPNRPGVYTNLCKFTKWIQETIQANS

[1] = Stability in human serum at 200 uM up to 24 hrs by RP-HPLC analysis; assay type: ADME, cell-free
In short: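 Peptides incubated in human serum for up to 24 h. At each time point, the area of the peptide peak on analytical HPLC is expressed as a percentage of the peptide peak in PBS at 0 h. Three independent experiments, SD.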

Kallikrein-4 = Kallikrein-4 (Homo sapiens, UniProt Q9Y5K2); assay: Inhibition of KLK4 (unknown origin) expressed in sf9 cells using Ac-FVQR-pNA as substrate preincubated for 30 mins followed by substrate addition and measured for 7 mins by spectrophotometric method
Plasminogen = Plasminogen (Homo sapiens, UniProt P00747); assay: Inhibition of plasmin (unknown origin) using Ac-RM(O2)YR-pNA as substrate preincubated for 30 mins followed by substrate addition and measured for 7 mins by spectrophotometric method
Kallikrein-7 = Kallikrein-7 (Homo sapiens, UniProt P49862); assay: Inhibition of KLK7 (unknown origin) expressed in Pichia pastoris strain X-33 using KHLY-pNA as substrate preincubated for 30 mins followed by substrate addition and measured for 7 mins by spectrophotometric method
Kallikrein-14 = biological target: T2, Kallikrein-14 (Homo sapiens, UniProt Q9P0G3); assay: Inhibition of KLK14 (unknown origin) expressed in sf9 cells using Ac-YANR-pNA as substrate preincubated for 30 mins followed by substrate addition and measured for 7 mins by spectrophotometric method
T2 sequence (Q9P0G3 whole entry): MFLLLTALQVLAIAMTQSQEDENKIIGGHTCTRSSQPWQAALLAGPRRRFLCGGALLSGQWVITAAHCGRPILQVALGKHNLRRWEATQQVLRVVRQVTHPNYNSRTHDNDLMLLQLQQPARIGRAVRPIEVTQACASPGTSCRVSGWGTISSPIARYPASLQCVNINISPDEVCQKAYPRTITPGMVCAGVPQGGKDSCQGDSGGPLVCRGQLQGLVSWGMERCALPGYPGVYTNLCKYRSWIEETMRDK

Coagulation factor X = Coagulation factor X (Homo sapiens, UniProt P00742); assay: Inhibition of factor 10a (unknown origin) using Ac-QRSR-pNA as substrate preincubated for 30 mins followed by substrate addition and measured for 7 mins by spectrophotometric method
Prothrombin = Prothrombin (Homo sapiens, UniProt P00734); assay: Inhibition of thrombin (unknown origin) using Bz-FVR-pNA as substrate preincubated for 30 mins followed by substrate addition and measured for 7 mins by spectrophotometric method
Plasma kallikrein = Plasma kallikrein (Homo sapiens, UniProt P03952); assay: Inhibition of plasma kallikrein (unknown origin) using Ac-NLTR-pNA as substrate preincubated for 30 mins followed by substrate addition and measured for 7 mins by spectrophotometric method
Trypsin = Trypsin (Homo sapiens, UniProt P07477+P07478+P35030); assay: Inhibition of trypsin (unknown origin) using Bz-FVR-pNA as substrate preincubated for 30 mins followed by substrate addition and measured for 7 mins by spectrophotometric method; assay type: protein assay
Coagulation factor XII = biological target: T3, Coagulation factor XII (Homo sapiens, UniProt P00748); assay: Inhibition of factor 12a (unknown origin) using Ac-QRFR-pNA as substrate preincubated for 30 mins followed by substrate addition and measured for 7 mins by spectrophotometric method
T3 sequence (P00748 whole entry): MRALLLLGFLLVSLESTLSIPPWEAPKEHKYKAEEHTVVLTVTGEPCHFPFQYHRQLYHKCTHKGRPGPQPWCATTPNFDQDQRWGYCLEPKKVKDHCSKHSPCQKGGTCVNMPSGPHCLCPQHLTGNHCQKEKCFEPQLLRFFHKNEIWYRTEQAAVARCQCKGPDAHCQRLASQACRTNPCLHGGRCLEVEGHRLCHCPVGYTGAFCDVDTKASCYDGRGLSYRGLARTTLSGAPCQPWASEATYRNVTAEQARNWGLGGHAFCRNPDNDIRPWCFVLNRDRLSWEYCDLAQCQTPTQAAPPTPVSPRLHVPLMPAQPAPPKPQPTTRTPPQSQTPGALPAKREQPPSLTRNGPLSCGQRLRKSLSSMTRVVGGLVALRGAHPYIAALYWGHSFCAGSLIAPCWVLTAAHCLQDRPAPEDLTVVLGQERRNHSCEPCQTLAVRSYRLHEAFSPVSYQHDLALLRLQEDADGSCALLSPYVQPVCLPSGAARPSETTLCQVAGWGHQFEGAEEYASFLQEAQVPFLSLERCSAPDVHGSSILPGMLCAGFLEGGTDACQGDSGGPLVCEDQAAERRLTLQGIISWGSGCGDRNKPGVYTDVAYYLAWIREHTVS

[2] = Drug uptake in human HeLa cells at 4 uM using Alexa Fluor 488 conjugated test compound after 1 hr by trypan blue dye based flow cytometry relative to HIV-Tat; assay type: ADME, cell-based
In short: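 HeLa cells given Alexa Fluor 488-conjugated peptides (4 μM). Mean fluorescence measured by flow cytometry before and after trypan blue quenching of extracellular signal. Values normalized to the HIV-TAT positive control (post-trypan blue). Three independent experiments, SD; one-way ANOVA with Tukey's post hoc test.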

HeLa = assay: Cytotoxicity against human HeLa cells up to 64 uM after 2 hrs by resazurin dye based assay; assay type: cell-based
In short: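 HeLa cells exposed to peptides for 2 h, concentrations up to 64 μM. Resazurin then added for 18 h at 37 °C. Resorufin absorbance read at 540 and 620 nm, and viability % expressed as the A620/A540 ratio. Three independent experiments, standard deviation.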

Kallikrein-4, sequence (Q9Y5K2 whole entry): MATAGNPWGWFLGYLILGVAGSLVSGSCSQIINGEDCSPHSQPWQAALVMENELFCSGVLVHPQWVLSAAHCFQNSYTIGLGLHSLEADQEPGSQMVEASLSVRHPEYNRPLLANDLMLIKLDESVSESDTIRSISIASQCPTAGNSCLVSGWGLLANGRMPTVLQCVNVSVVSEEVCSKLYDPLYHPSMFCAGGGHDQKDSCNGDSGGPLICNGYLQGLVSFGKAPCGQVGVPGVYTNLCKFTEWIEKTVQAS
Coagulation factor X, sequence (P00742 41-179 limits assumed): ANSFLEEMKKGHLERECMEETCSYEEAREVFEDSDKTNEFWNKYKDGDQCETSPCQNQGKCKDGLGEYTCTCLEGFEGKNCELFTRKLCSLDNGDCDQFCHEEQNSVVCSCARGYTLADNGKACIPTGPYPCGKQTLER
Coagulation factor X, sequence (P00742 235-488 limits assumed): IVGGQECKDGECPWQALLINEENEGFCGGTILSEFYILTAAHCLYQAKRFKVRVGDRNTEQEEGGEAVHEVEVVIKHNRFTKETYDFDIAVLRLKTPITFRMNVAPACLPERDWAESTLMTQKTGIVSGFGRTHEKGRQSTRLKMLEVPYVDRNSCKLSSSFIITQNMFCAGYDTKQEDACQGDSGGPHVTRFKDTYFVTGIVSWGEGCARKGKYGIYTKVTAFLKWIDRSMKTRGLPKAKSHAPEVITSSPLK
Plasma kallikrein, sequence (P03952 20-390 limits assumed): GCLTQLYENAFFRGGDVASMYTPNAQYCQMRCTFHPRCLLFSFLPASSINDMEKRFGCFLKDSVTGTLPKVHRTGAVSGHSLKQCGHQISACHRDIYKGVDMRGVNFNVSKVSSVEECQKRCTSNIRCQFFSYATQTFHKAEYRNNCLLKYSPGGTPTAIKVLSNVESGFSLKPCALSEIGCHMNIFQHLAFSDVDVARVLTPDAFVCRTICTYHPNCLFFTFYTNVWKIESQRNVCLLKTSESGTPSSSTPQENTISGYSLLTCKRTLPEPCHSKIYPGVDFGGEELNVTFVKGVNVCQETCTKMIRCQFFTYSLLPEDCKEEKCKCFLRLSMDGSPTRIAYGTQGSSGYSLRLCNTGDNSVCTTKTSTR
Plasma kallikrein, sequence (P03952 391-638 limits assumed): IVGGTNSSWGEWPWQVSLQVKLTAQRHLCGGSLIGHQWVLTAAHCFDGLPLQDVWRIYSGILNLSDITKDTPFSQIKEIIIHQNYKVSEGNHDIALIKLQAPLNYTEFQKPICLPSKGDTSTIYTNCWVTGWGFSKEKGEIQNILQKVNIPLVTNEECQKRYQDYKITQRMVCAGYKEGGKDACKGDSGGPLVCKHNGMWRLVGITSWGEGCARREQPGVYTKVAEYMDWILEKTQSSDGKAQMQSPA
Plasminogen, sequence (P00747 97-580 limits assumed): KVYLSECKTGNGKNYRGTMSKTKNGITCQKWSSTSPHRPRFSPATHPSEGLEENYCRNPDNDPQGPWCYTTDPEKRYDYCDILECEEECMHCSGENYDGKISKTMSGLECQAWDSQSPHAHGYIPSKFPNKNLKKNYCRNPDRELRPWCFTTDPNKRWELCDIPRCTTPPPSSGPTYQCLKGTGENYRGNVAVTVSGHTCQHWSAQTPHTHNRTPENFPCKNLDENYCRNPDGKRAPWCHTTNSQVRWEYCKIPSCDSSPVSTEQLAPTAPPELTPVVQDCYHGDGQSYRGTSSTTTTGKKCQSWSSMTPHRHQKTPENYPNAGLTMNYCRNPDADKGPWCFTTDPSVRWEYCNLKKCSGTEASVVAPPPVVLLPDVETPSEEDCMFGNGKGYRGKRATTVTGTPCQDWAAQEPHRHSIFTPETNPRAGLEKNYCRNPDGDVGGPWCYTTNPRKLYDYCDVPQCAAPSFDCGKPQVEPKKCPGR
Plasminogen, sequence (P00747 581-810 limits assumed): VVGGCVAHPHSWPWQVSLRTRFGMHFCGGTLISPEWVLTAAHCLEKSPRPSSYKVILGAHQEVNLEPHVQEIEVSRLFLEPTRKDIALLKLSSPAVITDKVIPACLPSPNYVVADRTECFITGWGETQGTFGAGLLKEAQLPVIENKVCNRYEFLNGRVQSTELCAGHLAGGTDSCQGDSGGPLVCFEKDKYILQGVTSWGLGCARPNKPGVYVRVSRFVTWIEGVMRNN
Kallikrein-7, sequence (P49862 whole entry): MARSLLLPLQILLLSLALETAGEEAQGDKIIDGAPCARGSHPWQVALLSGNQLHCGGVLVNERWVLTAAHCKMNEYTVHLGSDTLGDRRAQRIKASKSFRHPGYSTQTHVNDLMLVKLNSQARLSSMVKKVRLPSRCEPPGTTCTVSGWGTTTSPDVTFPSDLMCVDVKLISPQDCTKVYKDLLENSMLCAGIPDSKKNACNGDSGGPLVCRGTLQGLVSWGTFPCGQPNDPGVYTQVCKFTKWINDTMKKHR

SMILES	Ki (Kallikrein-4) [nM]	Drug uptake [2]	Activity (HeLa)	other results
CC[C@H](C)[C@@H]1NC(=O)[C@@H]2CSSC[C@@H]3NC(=O)[C@H](Cc4ccccc4)NC(=O)CNC(=O)CNC(=O)[C@H](CC(=O)O)NC(=O)[C@H](CO)NC(=O)CNC(=O)[C@H](CO)NC(=O)CNC(=O)[C@@H]4CSSC[C@H](NC(=O)[C@H](CC(=O)O)NC(=O)[C@H](CO)NC(=O)[C@H](CC(=O)O)NC(=O)[C@H](CCC(N)=O)NC(=O)[C@H](CCC(N)=O)NC(=O)[C@H](CSSC[C@H](NC1=O)C(=O)N[C@@H](CCCCN)C(=O)NCC(=O)N[C@@H](CC(N)=O)C(=O)NCC(=O)N[C@@H](Cc1ccc(O)cc1)C(=O)N4)NC(=O)[C@H](CCC(N)=O)NC(=O)[C@H](CCC(N)=O)NC(=O)[C@H](CC(C)C)NC(=O)[C@H]([C@@H](C)CC)NC(=O)[C@H](CCCNC(=N)N)NC(=O)[C@H](CCC(N)=O)NC3=O)C(=O)N1CCC[C@H]1C(=O)NCC(=O)N[C@@H](C)C(=O)N2 (cyclo(ACICKGNGYCGSGSDGGFCQRILQQCQQDSDCPG); disulfide 2-19, 4-26, 10-32)	0.44	Not Active	Non-Toxic	Ki (Kallikrein-5): > 10000 nM; Stability [1]: Stable; Ki (Plasminogen): > 10000 nM; Ki (Kallikrein-7): > 10000 nM; Ki (Kallikrein-14): > 10000 nM; Ki (Coagulation factor X): 520 nM; Ki (Prothrombin): > 10000 nM; Ki (Plasma kallikrein): > 10000 nM; Ki (Trypsin): 6.9 nM; Ki (Coagulation factor XII): > 10000 nM
CC[C@H](C)[C@@H]1NC(=O)[C@@H]2CSSC[C@@H]3NC(=O)[C@H](C(C)C)NC(=O)CNC(=O)CNC(=O)[C@H](CC(=O)O)NC(=O)[C@H](CO)NC(=O)CNC(=O)[C@H](CO)NC(=O)CNC(=O)[C@@H]4CSSC[C@H](NC(=O)[C@H](CC(=O)O)NC(=O)[C@H](CO)NC(=O)[C@H](CC(=O)O)NC(=O)[C@H](CCCNC(=N)N)NC(=O)[C@H](CCCNC(=N)N)NC(=O)[C@H](CSSC[C@H](NC1=O)C(=O)N[C@@H](CCCNC(=N)N)C(=O)NCC(=O)N[C@@H](CC(N)=O)C(=O)NCC(=O)N[C@@H](Cc1ccc(O)cc1)C(=O)N4)NC(=O)[C@H](CCCCN)NC(=O)[C@H](CCCCN)NC(=O)[C@H](CC(C)C)NC(=O)[C@H]([C@@H](C)CC)NC(=O)[C@H](CCCCN)NC(=O)[C@H](CCC(N)=O)NC3=O)C(=O)N1CCC[C@H]1C(=O)NCC(=O)N[C@@H](C)C(=O)N2	0.13	–	–	–
CC[C@H](C)[C@@H]1NC(=O)[C@@H]2CSSC[C@@H]3NC(=O)[C@H](C(C)C)NC(=O)CNC(=O)CNC(=O)[C@H](CC(=O)O)NC(=O)[C@H](CO)NC(=O)CNC(=O)[C@H](CO)NC(=O)CNC(=O)[C@@H]4CSSC[C@H](NC(=O)[C@H](CC(=O)O)NC(=O)[C@H](CO)NC(=O)[C@H](CC(=O)O)NC(=O)[C@H](CCC(N)=O)NC(=O)[C@H](CCC(N)=O)NC(=O)[C@H](CSSC[C@H](NC1=O)C(=O)N[C@@H](CCCCN)C(=O)NCC(=O)N[C@@H](CC(N)=O)C(=O)NCC(=O)N[C@@H](Cc1ccc(O)cc1)C(=O)N4)NC(=O)[C@H](CCC(N)=O)NC(=O)[C@H](CCC(N)=O)NC(=O)[C@H](CC(C)C)NC(=O)[C@H]([C@@H](C)CC)NC(=O)[C@H](CCCNC(=N)N)NC(=O)[C@@H]1CCCN1C3=O)C(=O)N1CCC[C@H]1C(=O)NCC(=O)N[C@@H](C)C(=O)N2 (cyclo(ACICKGNGYCGSGSDGGVCPRILQQCQQDSDCPG); disulfide 2-19, 4-26, 10-32)	1.8	Not Active	Non-Toxic	–
CC[C@H](C)[C@@H]1NC(=O)[C@@H]2CSSC[C@@H]3NC(=O)[C@H](C(C)C)NC(=O)CNC(=O)CNC(=O)[C@H](CC(=O)O)NC(=O)[C@H](CO)NC(=O)CNC(=O)[C@H](CO)NC(=O)CNC(=O)[C@@H]4CSSC[C@H](NC(=O)[C@H](CC(=O)O)NC(=O)[C@H](CO)NC(=O)[C@H](CC(=O)O)NC(=O)[C@H](CCCNC(=N)N)NC(=O)[C@H](CCCNC(=N)N)NC(=O)[C@H](CSSC[C@H](NC1=O)C(=O)N[C@@H](CCCNC(=N)N)C(=O)NCC(=O)N[C@@H](CC(N)=O)C(=O)NCC(=O)N[C@@H](Cc1ccc(O)cc1)C(=O)N4)NC(=O)[C@H](CCCCN)NC(=O)[C@H](CCCCN)NC(=O)[C@H](CC(C)C)NC(=O)[C@H]([C@@H](C)CC)NC(=O)[C@H](CCCNC(=N)N)NC(=O)[C@@H]1CCCN1C3=O)C(=O)N1CCC[C@H]1C(=O)NCC(=O)N[C@@H](C)C(=O)N2	0.3	Not Active	–	–
CC[C@H](C)[C@@H]1NC(=O)[C@@H]2CSSC[C@@H]3NC(=O)[C@H](Cc4ccccc4)NC(=O)CNC(=O)CNC(=O)[C@H](CC(=O)O)NC(=O)[C@H](CO)NC(=O)CNC(=O)[C@H](CO)NC(=O)CNC(=O)[C@@H]4CSSC[C@H](NC(=O)[C@H](CC(=O)O)NC(=O)[C@H](CO)NC(=O)[C@H](CC(=O)O)NC(=O)[C@H](CCCNC(=N)N)NC(=O)[C@H](CCCNC(=N)N)NC(=O)[C@H](CSSC[C@H](NC1=O)C(=O)N[C@@H](CCCNC(=N)N)C(=O)NCC(=O)N[C@@H](CC(N)=O)C(=O)NCC(=O)N[C@@H](Cc1ccc(O)cc1)C(=O)N4)NC(=O)[C@H](CCCCN)NC(=O)[C@H](CCCCN)NC(=O)[C@H](CC(C)C)NC(=O)[C@H]([C@@H](C)CC)NC(=O)[C@H](CCCCN)NC(=O)[C@@H]1CCCN1C3=O)C(=O)N1CCC[C@H]1C(=O)NCC(=O)N[C@@H](C)C(=O)N2	1.3	–	–	–
